# Active and inactive are the calls of the source. No cut-off for these calls is given here.
# Experiments:
# Homo sapiens [1] = organism: Homo sapiens; assay: Antiinflammatory activity against reconstituted human epidermis model assessed as inhibition of IL1alpha release after 24 hrs by ELISA relative to control; type: functional; details: Skin epidermis
# Procedure, shortened: (§1)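 Reconstituted human epidermis (0.63 cm2, differentiated from normal human keratinocytes) received 50 µL of PBS solutions applied topically. Concentrations were 1, 2, 3% for extract and 0.25, 0.5, 1% for pure compound. Tissues were held at 37 °C, 5% CO2, with daily medium change. Underlying medium was collected at 24 or 72 h and IL-1α (pg/mL) quantified by ELISA. Controls were PBS and SDS 0.25%. Three independent experiments.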
# Homo sapiens [2] = organism: Homo sapiens; assay: Antiinflammatory activity against reconstituted human epidermis model assessed as inhibition of IL1alpha release after 72 hrs by ELISA relative to control; type: functional; details: Skin epidermis; procedure, shortened: as §1
# Skin epidermis = assay: Effect on morphological changes in reconstituted human epidermis model assessed as induction of tissue degeneration and necrosis after 24 hrs; type: functional
# Procedure, shortened: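 Reconstituted epidermis was dosed topically with PBS solutions at 1-3% (extract) or 0.25-1% (compound), with PBS and SDS 0.25% as controls. After 24 or 72 h, tissues were fixed in 10% formalin, dehydrated through ethanol and toluene, and paraffin-embedded. Sections of 5 µm were stained with H&E and examined by light microscopy at 200×.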
# J774.A1 [3] = assay: Cytotoxicity against mouse J774A1 macrophages grown in monolayers by MTT assay; type: cell-based
# Procedure, shortened: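 Monolayer J774.A1 cells were exposed to test solutions in PBS, 0.01-1 mM for pure compounds and 1-1000 µg/mL for extract. Viability was read by MTT assay and expressed as % of PBS-treated controls. Experiments were repeated at least three times with three or more observations each. ANOVA with Bonferroni.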
# J774.A1 [4] = assay: Antiinflammatory activity against mouse J774A1 macrophages assessed as inhibition of LPS-induced iNOS expression at 1 mM treated 1 hr before LPS challenge and measured after 24 hrs by Western blot analysis; type: functional, cell-based
# Procedure, shortened: (§2)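 J774.A1 cells were given test solutions in PBS (0.01-1 mM) 1 h before and together with LPS (6 × 103 u/mL). After 24 h with LPS, cells were lysed and iNOS protein detected by Western blot with densitometry. Results are % inhibition versus LPS alone, from 3-6 independent experiments in triplicate. One-way ANOVA.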
# [5] = Cytotoxicity against reconstituted human epidermal cells assessed as cell viability after 72 hrs by MTT assay; type: cell-based
# Procedure, shortened: (§3)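 Epidermis tissues were dosed topically with 50 µL of PBS solutions (extract 1-3%, compound 0.25-1%) in duplicate and kept at 37 °C, 5% CO2 for 24 or 72 h, with medium changed daily. Controls were PBS pH 7.2 and SDS 0.25%. After washing, MTT (0.5 mg/mL) was added for 3 h at 37 °C and OD read at 570 nm. Results are % viability versus PBS-treated epidermis.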
# [6] = Cytotoxicity against reconstituted human epidermal cells assessed as cell viability after 24 hrs by MTT assay; type: cell-based; procedure, shortened: as §3
# J774.A1 [7] = assay: Antiinflammatory activity against mouse J774A1 macrophages assessed as inhibition of LPS-induced NO release pretreated for 1 hr before LPS challenge measured after 24 hrs by Griess method; type: functional, cell-based
# Procedure, shortened: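 Nitrite measured in medium by Griess reaction 24 h after LPS (6 × 103 u/mL). J774.A1 cells plated at 1.5 × 106 in P60 plates. Test solutions in PBS (0.01-1 mM) were added 1 h before and again together with LPS. Nitrite was read against a sodium nitrite standard curve in culture medium. Inhibition is given as % versus LPS-only cells. At least 3 independent experiments, 3 replicates each.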
# J774.A1 [8] = assay: Antiinflammatory activity against mouse J774A1 macrophages assessed as inhibition of LPS-induced iNOS expression pretreated for 1 hr before LPS challenge and measured after 24 hrs by Western blot analysis; type: functional, cell-based; procedure, shortened: as §2
structure (smiles),measurement,setting,value
CCCCCCCCCCCCOS(=O)(=O)[O-].[Na+],Activity,Homo sapiens [1],250 pg/mL
same,Activity,Homo sapiens [2],110 pg/mL
same,Activity,Skin epidermis,Active
C[C@@H]1O[C@@H](O[C@@H]2[C@@H](O)[C@H](OCCc3ccc(O)c(O)c3)O[C@H](CO)[C@H]2OC(=O)/C=C/c2ccc(O)c(O)c2)[C@H](O)[C@H](O)[C@H]1O [ACETOSIDE],EC50,J774.A1 [3],490 µM
same,Activity,J774.A1 [4],Active
O=C(/C=C/c1ccc(O)c(O)c1)O[C@@H]1C2C=CO[C@H](O[C@@H]3O[C@H](CO)[C@@H](O)[C@H](O)[C@H]3O)C2[C@]2(CO)O[C@H]12 (some centres undefined) [VERMINOSIDE],Activity,[5],Non-toxic
same,Activity,[6],Non-toxic
same,Activity,J774.A1 [7],Dose-dependent effect
same,Activity,J774.A1 [8],Dose-dependent effect

# — ChEMBL document CHEMBL1158826, “Anti-inflammatory activity of verminoside from Kigelia africana and evaluation of cutaneous irritation in cell cultures and reconstituted human epidermis” (J Nat Prod, 2005)
